Measured values reported in article PMC6072051 (MedChemComm, 2017).

What was measured:
[1] = system: ICL1; conditions: DL-isocitrate as substrate, LDH assay; cited from earlier work
[2] = biological target: T1, M. tuberculosis ICL1 (Mycobacterium tuberculosis, UniProt P9WKK7); assay: 1H NMR assay of ICL1-catalysed turnover of DL-isocitrate; assay type: biochemical; conditions: for single concentration inhibition of ICL1: 100 μM inhibitor, 190 nM ICL1, 1 mM DL-isocitrate, 5 mM MgCl2
T1 sequence (P9WKK7 1-428): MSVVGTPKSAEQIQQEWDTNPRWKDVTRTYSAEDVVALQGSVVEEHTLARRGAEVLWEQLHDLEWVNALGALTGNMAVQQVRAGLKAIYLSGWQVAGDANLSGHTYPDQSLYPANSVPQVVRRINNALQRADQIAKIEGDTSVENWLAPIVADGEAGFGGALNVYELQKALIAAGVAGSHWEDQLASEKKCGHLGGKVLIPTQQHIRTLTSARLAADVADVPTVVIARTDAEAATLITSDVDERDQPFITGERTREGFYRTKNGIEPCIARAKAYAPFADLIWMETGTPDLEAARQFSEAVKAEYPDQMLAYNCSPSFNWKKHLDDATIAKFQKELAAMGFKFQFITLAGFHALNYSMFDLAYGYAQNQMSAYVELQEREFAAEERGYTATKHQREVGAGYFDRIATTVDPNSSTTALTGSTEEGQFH
Procedure, shortened: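 Recombinant ICL1 from E. coli BL21(DE3), purified by His-trap and gel filtration. Reactions in 50 mM Tris-D11 pH 7.5, 90% H2O/10% D2O at 300 K. 1H spectra with excitation-sculpting water suppression every ~1.3 min track the isocitrate decrease and the succinate singlet at 2.3 ppm. Initial rates from 15–20 min; inhibitors at varied concentrations; triplicates; IC50 by 3-parameter sigmoid fit.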

[3] = biological target: T1, M. tuberculosis ICL1; assay: 1H NMR ICL1 enzyme kinetics; assay type: biochemical; conditions: methylisocitrate as substrate, 190 nM ICL1, 5 mM MgCl2

SMILES: O=C(O)CC(C(=O)O)C(O)C(=O)O (racemic) [DL-isocitrate, DL-Isocitrate]
- Km [1]: 190 µM
- kcat [1]: 5.24 s^–1

SMILES: O=C(O)CC[N+](=O)[O-] [3-Nitropropionate, reference compound]
- single concentration inhibition of ICL1 [2]: most potent inhibitor

SMILES: CCOC(=O)c1ccc(CC(=O)c2oc3cc(O)ccc3c2C)o1 [Compound 29]
- IC50 [2]: > 100 µM
- single concentration inhibition of ICL1 [2]: significantly inhibited ICL1

SMILES: CCOC(=O)c1cc2cc(CC(=O)c3ccc(O)cc3O)ccc2o1 [Compound 38]
- IC50 [2]: > 100 µM
- single concentration inhibition of ICL1 [2]: significantly inhibited ICL1

SMILES: COC(=O)C=CC(=O)c1ccc(OC)cc1 [Methyl-4-(4-methoxyphenyl)-4-oxobut-2-enoate, reference compound]
- single concentration inhibition of ICL1 [2]: weakest of the four tested

SMILES: C[C@](CC(=O)O)(C(=O)O)[C@H](O)C(=O)O [methylisocitrate]
- substrate concentration above which substrate inhibition was observed [3]: exceeded 1 mM
